This passage reports Ki results from ChEMBL document CHEMBL1124921, “Alpha-diketone and alpha-keto ester derivatives of N-protected amino acids and peptides as novel inhibitors of cysteine and serine proteinases” (J Med Chem, 1990).

For assay [1], the target named is Chymotrypsinogen A (Bos taurus, UniProt P00766). Description: Inhibition of alpha-chymotrypsin. An outline of the steps: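 Commercial α-chymotrypsin was assayed continuously with N-Suc-Ala-Ala-Pro-Phe-p-nitroanilide as substrate in HEPES buffer instead of Tris. […] Errors under 30%.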
Assay [2] in a line: Inhibition of Calpain. On the set-up: species or system Gallus gallus. An outline of the steps:
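Calpain purified from chicken gizzard, run as a continuous enzyme assay following a previously published method. Apparent dissociation constants Ki were derived for competitive inhibition; errors under 30%.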

Where a SMILES comes first, the peptide text is derived from it. The star is where a group is joined. Cbz = O=C(OCc1ccccc1)*

With `CC(C)[C@H](NC(=O)OCc1ccccc1)C(=O)N[C@H](Cc1ccccc1)C(=O)C(F)(F)F`, the Ki in assay [1] is 45 µM; in assay [2], over 180 µM.
Taken in the same sequence, the figures for `CC(=O)C(=O)[C@H](Cc1ccccc1)NC(=O)[C@@H](NC(=O)OCc1ccccc1)C(C)C` were 0.2 µM and 0.7 µM.
Taken in the same sequence, the figures for `O=C(N[C@@H](Cc1ccccc1)C(=O)C(F)(F)F)c1ccccc1` were 2.3 µM and over 1000 µM.
Taken in the same sequence, the figures for `CCOC(=O)C(=O)[C@H](Cc1ccccc1)NC(=O)[C@@H](NC(=O)OCc1ccccc1)C(C)C` were 0.06 µM and 0.6 µM.
For the compound `CC(C)[C@H](NC(=O)OCc1ccccc1)C(=O)N[C@@H](Cc1ccccc1)C(=O)C(F)(F)F`, the inhibition constant Ki is 2.4 µM in assay [1] and over 180 µM in assay [2].
For `COC(=O)C(=O)[C@H](Cc1ccccc1)NC(=O)c1ccccc1`, in that order: 0.15 µM and 150 µM.
For `CC(=O)C(=O)[C@H](Cc1ccccc1)NC(=O)OCc1ccccc1`, in that order: 1.2 µM and 250 µM.
Taken in the same sequence, the figures for `CCOC(=O)C(=O)[C@H](Cc1ccccc1)NC(=O)OCc1ccccc1` were 0.13 µM and 92 µM.
Turning to `COC(=O)C(=O)[C@H](Cc1ccccc1)NC(=O)[C@@H](NC(=O)OCc1ccccc1)C(C)C`, the Ki in assay [1] came to 0.06 µM; in assay [2], 0.4 µM.
Compound `CC(=O)[C@H](Cc1ccccc1)NC(=O)OCc1ccccc1` yielded an inhibitory constant (Ki) in assay [2] of over 2000 µM.
In the case of `O=C[C@H](Cc1ccccc1)NC(=O)c1ccccc1`, the inhibition constant Ki in assay [1] was found to be 64 µM; in assay [2], 4 µM.
Taken in the same sequence, the figures for `O=C(N[C@@H](Cc1ccccc1)C(=O)C(F)F)c1ccccc1` were 7.7 µM and over 1000 µM.
Taken in the same sequence, the figures for `O=C[C@H](Cc1ccccc1)NC(=O)OCc1ccccc1` were 360 µM and 3 µM.
Taken in the same sequence, the figures for `CC(C)[C@H](NC(=O)OCc1ccccc1)C(=O)N[C@H](C=O)Cc1ccccc1` (Cbz-Val-Phe-aldehyde) were 54 µM and 0.01 µM.
